# Data as given in ChEMBL document CHEMBL4808207, “Macrocyclic Peptides as a Novel Class of NNMT Inhibitors: A SAR Study Aimed at Inhibitory Activity in the Cell” (ACS Med Chem Lett, 2021).
# pIC50: −log10 of the molar value. Numbered stars: 1 amine (or outer) side, 2 acyl side, 3 side chain; on linkers, the order of the positions; unused ones are H or OH. Bridge positions count the residues as written; N and C are the ends. Square brackets hold non-standard residues; d marks the D form. Peptide text beside a SMILES is read from it. Bip(4'-CONH2) = NC(=O)c1ccc(-c2ccc(C[C@H](N)C(=O)O)cc2)cc1; Pro(trans-4-Ph) = O=C(O)[C@@H]1C[C@@H](c2ccccc2)CN1; Pro(cis-4-CF3) = O=C(O)[C@@H]1C[C@H](C(F)(F)F)CN1; X1 = O=C([C@@H]1C[C@@H](C(F)(F)F)CN1[*:1])[*:2]; Phe(4-CONH2) = NC(=O)c1ccc(C[C@H](N)C(=O)O)cc1; Bip = N[C@@H](Cc1ccc(-c2ccccc2)cc1)C(=O)O; Pro(4,4-F2) = O=C(O)[C@@H]1CC(F)(F)CN1; NHCH2CH2SCH2CO = O=C(CSCCN[*:1])[*:2]; Lys(Me2) = CN(C)CCCC[C@H](N)C(=O)O; NMeR = CN[C@@H](CCCNC(=N)N)C(=O)O; NMeF = CN[C@@H](Cc1ccccc1)C(=O)O; tBuAla = CC(C)(C)C[C@H](N)C(=O)O; Tic = O=C(O)[C@@H]1Cc2ccccc2CN1; hLys = NCCCCC[C@H](N)C(=O)O; NMeC = CN[C@@H](CS)C(=O)O; Pip = O=C(O)[C@@H]1CCCCN1
# Assays:
# HEK293 = assay: Cytotoxicity against human HEK293 cells overexpressing human NNMT assessed as reduction in ATP level measured after 24 hrs by CellTiter-glo luminescence assay; assay type: cell-based; details: hek293, 24 h
# How it was run: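 Reported value is the peptide concentration giving a 20% decline in cellular ATP in NNMT-overexpressing HEK293 cells, with peptides tested up to 100 μM.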
# [1] = target: T1, Nicotinamide N-methyltransferase (Mus musculus, UniProt O55239); assay: Inhibition of mouse recombinant NNMT using nicotinamide and SAM as substrate assessed as reduction in 1-methyl-nicotinamide formation incubated for 22 to 24 hrs by RapidFire Mass spectroscopy
# T1 sequence (O55239 whole entry): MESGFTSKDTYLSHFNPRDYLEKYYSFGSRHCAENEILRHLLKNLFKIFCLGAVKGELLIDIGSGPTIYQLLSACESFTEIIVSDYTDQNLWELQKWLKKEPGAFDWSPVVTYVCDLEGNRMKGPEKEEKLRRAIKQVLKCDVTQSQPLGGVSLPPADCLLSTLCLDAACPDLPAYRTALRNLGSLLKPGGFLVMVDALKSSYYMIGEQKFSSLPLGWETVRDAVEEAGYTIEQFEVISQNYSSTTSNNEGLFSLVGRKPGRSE
smiles,measurement,setting,value
"CN(C)CCCC[C@@H]1NC(=O)[C@H](CC(C)(C)C)NC(=O)[C@@H]2C[C@@H](c3ccccc3)CN2C(=O)[C@H](Cc2ccccc2)N(C)C(=O)CSCCNC(=O)[C@H](Cc2ccc(-c3ccc(C(N)=O)cc3)cc2)NC(=O)[C@@H]2Cc3ccccc3CN2C(=O)[C@@H]2CC(F)(F)CN2C1=O (cyclo([Lys(Me2)][Pro(4,4-F2)][Tic][Bip(4'-CONH2)][NHCH2CH2SCH2CO][NMeF][Pro(trans-4-Ph)][tBuAla]))",CC20,HEK293,> 100 µM
same,pIC50,[1],9.21
"CN1C(=O)CSCCNC(=O)[C@H](Cc2ccc(-c3ccc(C(N)=O)cc3)cc2)NC(=O)[C@@H]2Cc3ccccc3CN2C(=O)[C@@H]2CC(F)(F)CN2C(=O)[C@@H]2CCCCN2C(=O)[C@H](CC(C)(C)C)NC(=O)[C@@H]2C[C@@H](c3ccccc3)CN2C(=O)[C@@H]1Cc1ccccc1 (cyclo([NMeF][Pro(trans-4-Ph)][tBuAla][Pip][Pro(4,4-F2)][Tic][Bip(4'-CONH2)][NHCH2CH2SCH2CO]))",CC20,HEK293,> 100 µM
CC(C)C[C@@H]1NC(=O)[C@@H]2CCCN2C(=O)[C@H](Cc2ccccc2)NC(=O)CSC[C@@H](C(N)=O)NC(=O)[C@H](Cc2ccc(-c3ccc(C(N)=O)cc3)cc2)NC(=O)[C@@H]2Cc3ccccc3CN2C(=O)[C@@H]2CCCN2C(=O)[C@H](CCCCN)NC1=O ({CH2CO}-FPLKP[Tic][Bip(4'-CONH2)]C-NH2; thioether N-8),CC20,HEK293,> 100 µM
CC(C)C[C@@H]1NC(=O)[C@@H]2CCCN2C(=O)[C@H](Cc2ccccc2)NC(=O)CSC[C@@H](C(N)=O)NC(=O)[C@H](Cc2ccc(-c3ccccc3)cc2)NC(=O)[C@@H]2Cc3ccccc3CN2C(=O)[C@@H]2CCCN2C(=O)[C@H](CCCCN)NC1=O ({CH2CO}-FPLKP[Tic][Bip]C-NH2; thioether N-8),pIC50,[1],7.14
CC(C)C[C@@H]1NC(=O)[C@@H]2CCCN2C(=O)[C@H](Cc2ccccc2)NC(=O)CSC[C@@H](C(N)=O)NC(=O)[C@H](Cc2ccc(C(N)=O)cc2)NC(=O)[C@@H]2Cc3ccccc3CN2C(=O)[C@@H]2CCCN2C(=O)[C@H](CCCCN)NC1=O ({CH2CO}-FPLKP[Tic][Phe(4-CONH2)]C-NH2; thioether N-8),pIC50,[1],7.40
"CC(C)C[C@@H]1NC(=O)[C@@H]2CCCN2C(=O)[C@H](Cc2ccccc2)NC(=O)CSC[C@@H](C(N)=O)NC(=O)[C@H](Cc2ccc(C(N)=O)cc2)NC(=O)[C@@H]2Cc3ccccc3CN2C(=O)[C@@H]2CC(F)(F)CN2C(=O)[C@H](CCCCN)NC1=O ({CH2CO}-FPLK[Pro(4,4-F2)][Tic][Phe(4-CONH2)]C-NH2; thioether N-8)",pIC50,[1],7.89
CC(C)C[C@@H]1NC(=O)[C@@H]2CCCN2C(=O)[C@H](Cc2ccccc2)NC(=O)CSC[C@@H](C(N)=O)NC(=O)[C@H](Cc2ccc(C(N)=O)cc2)NC(=O)[C@@H]2Cc3ccccc3CN2C(=O)[C@@H]2C[C@H](C(F)(F)F)CN2C(=O)[C@H](CCCCN)NC1=O ({CH2CO}-FPLK[Pro(cis-4-CF3)][Tic][Phe(4-CONH2)]C-NH2; thioether N-8),pIC50,[1],5.87
CC(C)C[C@@H]1NC(=O)[C@@H]2CCCN2C(=O)[C@H](Cc2ccccc2)NC(=O)CSC[C@@H](C(N)=O)NC(=O)[C@H](Cc2ccc(C(N)=O)cc2)NC(=O)[C@@H]2Cc3ccccc3CN2C(=O)[C@@H]2C[C@@H](C(F)(F)F)CN2C(=O)[C@H](CCCCN)NC1=O ({CH2CO}-FPLK[X1][Tic][Phe(4-CONH2)]C-NH2; thioether N-8),pIC50,[1],6.58
N=C(N)NCCC[C@@H]1NC(=O)[C@H](Cc2ccc(O)cc2)NC(=O)[C@@H]2CCCN2C(=O)[C@H](Cc2ccccc2)NC(=O)CSC[C@@H](C(N)=O)NC(=O)[C@H](Cc2ccc(C(N)=O)cc2)NC(=O)[C@@H]2Cc3ccccc3CN2C(=O)[C@@H]2CCCN2C1=O ({CH2CO}-FPYRP[Tic][Phe(4-CONH2)]C-NH2; thioether N-8),CC20,HEK293,> 100 µM
same,pIC50,[1],7.60
CN1C(=O)[C@H](Cc2ccc(C(N)=O)cc2)NC(=O)[C@@H]2Cc3ccccc3CN2C(=O)[C@@H]2CCCN2C(=O)[C@H](CCCNC(=N)N)NC(=O)[C@H](Cc2ccc(O)cc2)NC(=O)[C@@H]2CCCN2C(=O)[C@H](Cc2ccccc2)NC(=O)CSC[C@H]1C(N)=O ({CH2CO}-FPYRP[Tic][Phe(4-CONH2)][NMeC]-NH2; thioether N-8),pIC50,[1],5.10
CN1C(=O)[C@H](Cc2ccc(O)cc2)NC(=O)[C@@H]2CCCN2C(=O)[C@H](Cc2ccccc2)NC(=O)CSC[C@@H](C(N)=O)NC(=O)[C@H](Cc2ccc(C(N)=O)cc2)NC(=O)[C@@H]2Cc3ccccc3CN2C(=O)[C@@H]2CCCN2C(=O)[C@@H]1CCCNC(=N)N ({CH2CO}-FPY[NMeR]P[Tic][Phe(4-CONH2)]C-NH2; thioether N-8),pIC50,[1],6.56
"CC(C)C[C@@H]1NC(=O)[C@@H]2CC(F)(F)CN2C(=O)[C@H](Cc2ccccc2)NC(=O)CSC[C@@H](C(N)=O)NC(=O)[C@H](Cc2ccc(C(N)=O)cc2)NC(=O)[C@@H]2Cc3ccccc3CN2C(=O)[C@@H]2CCCN2C(=O)[C@H](CCCCN)NC1=O ({CH2CO}-F[Pro(4,4-F2)]LKP[Tic][Phe(4-CONH2)]C-NH2; thioether N-8)",pIC50,[1],7.74
CC(C)C[C@@H]1NC(=O)[C@@H]2C[C@H](C(F)(F)F)CN2C(=O)[C@H](Cc2ccccc2)NC(=O)CSC[C@@H](C(N)=O)NC(=O)[C@H](Cc2ccc(C(N)=O)cc2)NC(=O)[C@@H]2Cc3ccccc3CN2C(=O)[C@@H]2CCCN2C(=O)[C@H](CCCCN)NC1=O ({CH2CO}-F[Pro(cis-4-CF3)]LKP[Tic][Phe(4-CONH2)]C-NH2; thioether N-8),pIC50,[1],6.67
CC(C)C[C@@H]1NC(=O)[C@@H]2C[C@@H](c3ccccc3)CN2C(=O)[C@H](Cc2ccccc2)NC(=O)CSC[C@@H](C(N)=O)NC(=O)[C@H](Cc2ccc(C(N)=O)cc2)NC(=O)[C@@H]2Cc3ccccc3CN2C(=O)[C@@H]2CCCN2C(=O)[C@H](CCCCN)NC1=O ({CH2CO}-F[Pro(trans-4-Ph)]LKP[Tic][Phe(4-CONH2)]C-NH2; thioether N-8),pIC50,[1],8.92
CC(C)C[C@@H]1NC(=O)[C@@H]2C[C@@H](C(F)(F)F)CN2C(=O)[C@H](Cc2ccccc2)NC(=O)CSC[C@@H](C(N)=O)NC(=O)[C@H](Cc2ccc(C(N)=O)cc2)NC(=O)[C@@H]2Cc3ccccc3CN2C(=O)[C@@H]2CCCN2C(=O)[C@H](CCCCN)NC1=O ({CH2CO}-F[X1]LKP[Tic][Phe(4-CONH2)]C-NH2; thioether N-8),pIC50,[1],7.74
CN1C(=O)CSC[C@@H](C(N)=O)NC(=O)[C@H](Cc2ccc(C(N)=O)cc2)NC(=O)[C@@H]2Cc3ccccc3CN2C(=O)[C@@H]2CCCN2C(=O)[C@H](CCCNC(=N)N)NC(=O)[C@H](Cc2ccccc2)NC(=O)[C@@H]2CCCN2C(=O)[C@@H]1Cc1ccccc1 ({CH2CO}-[NMeF]PFRP[Tic][Phe(4-CONH2)]C-NH2; thioether N-8),pIC50,[1],6.60
CC(C)C[C@@H]1NC(=O)[C@@H]2CCCN2C(=O)[C@H](Cc2ccccc2)N(C)C(=O)CSC[C@@H](C(N)=O)NC(=O)[C@H](Cc2ccc(C(N)=O)cc2)NC(=O)[C@@H]2Cc3ccccc3CN2C(=O)[C@@H]2CCCN2C(=O)[C@H](CCCNC(=N)N)NC1=O ({CH2CO}-[NMeF]PLRP[Tic][Phe(4-CONH2)]C-NH2; thioether N-8),pIC50,[1],7.02
CC(C)C[C@@H]1NC(=O)[C@@H]2CCCN2C(=O)[C@H](Cc2ccccc2)N(C)C(=O)CSC[C@@H](C(N)=O)NC(=O)[C@H](Cc2ccc(C(N)=O)cc2)NC(=O)[C@@H]2Cc3ccccc3CN2C(=O)[C@@H]2CCCN2C(=O)[C@H](CCCCCN)NC1=O ({CH2CO}-[NMeF]PL[hLys]P[Tic][Phe(4-CONH2)]C-NH2; thioether N-8),pIC50,[1],8.89
CN1C(=O)CSC[C@@H](C(N)=O)NC(=O)[C@H](Cc2ccc(C(N)=O)cc2)NC(=O)[C@@H]2Cc3ccccc3CN2C(=O)[C@@H]2CCCN2C(=O)[C@H](CCCCN)NC(=O)[C@H](Cc2ccc(O)cc2)NC(=O)[C@@H]2CCCN2C(=O)[C@@H]1Cc1ccccc1 ({CH2CO}-[NMeF]PYKP[Tic][Phe(4-CONH2)]C-NH2; thioether N-8),pIC50,[1],6.73
CN1C(=O)CSC[C@@H](C(N)=O)NC(=O)[C@H](Cc2ccc(C(N)=O)cc2)NC(=O)[C@@H]2Cc3ccccc3CN2C(=O)[C@@H]2CCCN2C(=O)[C@H](CCCNC(=N)N)NC(=O)[C@H](Cc2ccc(O)cc2)NC(=O)[C@@H]2CCCN2C(=O)[C@@H]1Cc1ccccc1 ({CH2CO}-[NMeF]PYRP[Tic][Phe(4-CONH2)]C-NH2; thioether N-8),pIC50,[1],6.66
CN(C)CCCC[C@@H]1NC(=O)[C@H](Cc2ccc(O)cc2)NC(=O)[C@@H]2CCCN2C(=O)[C@H](Cc2ccccc2)N(C)C(=O)CSC[C@@H](C(N)=O)NC(=O)[C@H](Cc2ccc(C(N)=O)cc2)NC(=O)[C@@H]2Cc3ccccc3CN2C(=O)[C@@H]2CCCN2C1=O ({CH2CO}-[NMeF]PY[Lys(Me2)]P[Tic][Phe(4-CONH2)]C-NH2; thioether N-8),pIC50,[1],5.87
CN1C(=O)CSC[C@@H](C(N)=O)NC(=O)[C@H](Cc2ccc(C(N)=O)cc2)NC(=O)[C@@H]2Cc3ccccc3CN2C(=O)[C@@H]2CCCN2C(=O)[C@H](CCCCN)NC(=O)[C@H](CC(C)(C)C)NC(=O)[C@@H]2CCCN2C(=O)[C@@H]1Cc1ccccc1 ({CH2CO}-[NMeF]P[tBuAla]KP[Tic][Phe(4-CONH2)]C-NH2; thioether N-8),pIC50,[1],7.64
